Assay results published in ChEMBL document CHEMBL1138657 (2004).
Values after ≈ are worked out from the molar mass of the structure shown.

Tests used:
[1] = test system: Candida albicans; test: Minimum inhibitory concentration to inhibit 50% of the isolates; format: functional, Fungi
Summary of the method: (§1)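 Broth microdilution per NCCLS document against 20 C. albicans strains. […] MIC is reported in µg/mL as the arithmetic mean ± SD. MIC50 and MIC90 are the MICs at which 50% and 90% of isolates are inhibited. C. parapsilosis ATCC22019 was run as the QC strain.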

[2] = test system: Candida parapsilosis; test: Antifungal activity to inhibit Candida parapsilosis ATCC 22019; format: functional, Fungi; details: Lodderomyces parapsilosis
[3] = test system: K562; test: Cytotoxicity to reduce chronic myeloid leukemia K 562 cells; format: functional; details: Homo sapiens
Summary of the method: (§2)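 CC50 is the concentration in µM that reduces viability of human histiocytic lymphoma U937 or chronic myeloid leukemia K562 cells by 50%.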

[4] = test system: Candida albicans; test: Minimum inhibitory concentration to inhibit 90% of the isolates; format: functional, Fungi; summary of the method: as §1
[5] = test system: Candida parapsilosis; test: Minimum inhibitory concentration to inhibit Candida parapsilosis ATCC 22019; format: functional, Fungi; details: Lodderomyces parapsilosis; summary of the method: as §1
[6] = test system: Candida albicans; test: Minimum inhibitory concentration to inhibit Candida albicans strain range is equal to 1-8; format: functional, Fungi; summary of the method: as §1
[7] = test system: Candida albicans; test: Antifungal activity to cause 99% reduction of surviving cells in 50% isolates; format: functional, Fungi
[8] = test system: Candida albicans; test: Antifungal activity to cause 99% reduction of surviving cells range is equal to 4-16; format: functional, Fungi
[9] = test system: Candida albicans; test: Antifungal activity to cause 99% reduction of surviving cells in 90% isolates; format: functional, Fungi
[10] = test system: U-937; test: Cytotoxicity to reduce human histolytic lymphoma U937 cells; format: functional; summary of the method: as §2
[11] = test system: Candida albicans; test: Antifungal activity to cause 99% reduction of surviving cells range is equal to 64-128; format: functional, Fungi
[12] = test system: Candida albicans; test: Minimum inhibitory concentration to inhibit Candida albicans strain range is equal to 32-128; format: functional, Fungi
[13] = test system: Candida albicans; test: Minimum inhibitory concentration to inhibit Candida albicans strain range is equal to 0.5-4; format: functional, Fungi; summary of the method: as §1
[14] = test system: Candida albicans; test: Antifungal activity to cause 99% reduction of surviving cells range is equal to 1-8; format: functional, Fungi
[15] = test system: Candida albicans; test: Minimum inhibitory concentration to inhibit Candida albicans strain range is equal to 8-64; format: functional, Fungi; summary of the method: as §1
[16] = test system: Candida albicans; test: Antifungal activity to cause 99% reduction of surviving cells range is equal to 16-128; format: functional, Fungi
[17] = test system: Candida albicans; test: Antifungal activity to cause 99% reduction of surviving cells range is equal to 8-16; format: functional, Fungi
[18] = test system: Candida albicans; test: Minimum inhibitory concentration to inhibit Candida albicans strain range is equal to 16-128; format: functional, Fungi; summary of the method: as §1
[19] = test system: Candida albicans; test: Antifungal activity to cause 99% reduction of surviving cells range is equal to 4-32; format: functional, Fungi
[20] = test system: Candida albicans; test: Antifungal activity to cause 99% reduction of surviving cells range is equal to 8-32; format: functional, Fungi
[21] = test system: Candida albicans; test: Minimum inhibitory concentration to inhibit Candida albicans strain range is equal to 2-8; format: functional, Fungi; summary of the method: as §1
[22] = test system: Candida albicans; test: Antifungal activity to cause 99% reduction of surviving cells range is equal to 2-16; format: functional, Fungi
[23] = test system: Candida albicans; test: Minimum inhibitory concentration to inhibit Candida Albicans strain range is equal to 4-64; format: functional, Fungi; summary of the method: as §1
[24] = test system: Candida albicans; test: Minimum inhibitory concentration to inhibit 50% of the isolates
[25] = test system: Candida albicans; test: Antifungal activity to cause 99% reduction of surviving cells range is equal to 32-128; format: functional, Fungi
[26] = test system: Candida albicans; test: Minimum inhibitory concentration to inhibit Candida albicans strain range is equal to 1-4; format: functional, Fungi; summary of the method: as §1
[27] = test system: Candida albicans; test: Antifungal activity to cause 99% reduction of surviving cells range is equal to 2-32; format: functional, Fungi
[28] = test system: Candida albicans; test: Minimum inhibitory concentration to inhibit Candida albicans strain range is equal to 2-16; format: functional, Fungi
[29] = test system: Candida albicans; test: Antifungal activity to cause 99% reduction of surviving cells; format: functional, Fungi
[30] = test system: Candida albicans; test: Minimum inhibitory concentration to inhibit Candida albicans strain range is equal to 0.125-64; format: functional, Fungi

SMILES | MIC50 [1] | MFC [2] | CC50 [3] | MIC90 [4] | MIC [5] | MFC50 [7] | MFC90 [9] | CC50 [10] | further results
Clc1ccc(OC(CCn2ccnc2)c2ccccc2)c(Cl)c1 (stereo unspecified) | 4 µg/mL (≈ 11.5 µM) | 8 µg/mL (≈ 23 µM) | 96.7 µM | 8 µg/mL (≈ 23 µM) | 2 µg/mL (≈ 5.76 µM) | 8 µg/mL (≈ 23 µM) | 8 µg/mL (≈ 23 µM) | 56.5 µM | MIC [6]: < 8 µg/mL; MFC [8]: < 16 µg/mL
CNCCC(Oc1ccc(C(F)(F)F)cc1)c1ccccc1 (stereo unspecified) [FLUOXETINE] | 64 µg/mL (≈ 207 µM) | 64 µg/mL (≈ 207 µM) | 25 µM | 128 µg/mL (≈ 414 µM) | 8 µg/mL (≈ 25.9 µM) |  |  | 33.3 µM | MFC [11]: < 128 µg/mL; MIC [12]: < 128 µg/mL
Clc1ccc(C(CCn2ccnc2)Oc2ccc(Cl)cc2Cl)cc1 (stereo unspecified) | 2 µg/mL (≈ 5.24 µM) | 8 µg/mL (≈ 21 µM) | 54 µM | 4 µg/mL (≈ 10.5 µM) | 0.5 µg/mL (≈ 1.31 µM) | 4 µg/mL (≈ 10.5 µM) | 4 µg/mL (≈ 10.5 µM) | 61 µM | MIC [13]: < 4 µg/mL; MFC [14]: < 8 µg/mL
O=[N+]([O-])c1ccc(OC(CCn2ccnc2)c2ccccc2)cc1 (stereo unspecified) | 32 µg/mL (≈ 99 µM) | 32 µg/mL (≈ 99 µM) | 102 µM | 32 µg/mL (≈ 99 µM) |  | 32 µg/mL (≈ 99 µM) | >128 µg/mL | 97.2 µM | MIC [15]: < 64 µg/mL; MIC [2]: 4 µg/mL (≈ 12.4 µM); MFC [16]: < 128 µg/mL
Cc1ccc(OC(CCn2ccnc2)c2ccccc2)cc1 (stereo unspecified) | 8 µg/mL (≈ 27.4 µM) | 16 µg/mL (≈ 54.7 µM) | 95.9 µM | 16 µg/mL (≈ 54.7 µM) | 2 µg/mL (≈ 6.84 µM) | 16 µg/mL (≈ 54.7 µM) | 16 µg/mL (≈ 54.7 µM) | 141 µM | MFC [17]: < 16 µg/mL; MIC [18]: 16 µg/mL (≈ 54.7 µM)
Clc1ccc(COC(Cn2ccnc2)c2ccc(Cl)cc2Cl)c(Cl)c1 (stereo unspecified) [MICONAZOLE] | 4 µg/mL (≈ 9.61 µM) | 0.5 µg/mL (≈ 1.2 µM) | 39.3 µM | 4 µg/mL (≈ 9.61 µM) | 1 µg/mL (≈ 2.4 µM) | 8 µg/mL (≈ 19.2 µM) | 16 µg/mL (≈ 38.4 µM) | 40 µM | MIC [6]: < 8 µg/mL; MFC [19]: < 32 µg/mL
Clc1ccc(COC(Cn2ccnc2)c2ccc(Cl)cc2Cl)cc1 (stereo unspecified) [ECONAZOLE] | 4 µg/mL (≈ 10.5 µM) | 2 µg/mL (≈ 5.24 µM) | 54.7 µM | 8 µg/mL (≈ 21 µM) | 2 µg/mL (≈ 5.24 µM) | 16 µg/mL (≈ 41.9 µM) | 32 µg/mL (≈ 83.8 µM) | 60 µM | MFC [20]: < 32 µg/mL; MIC [21]: < 8 µg/mL
Fc1ccc(C(CCn2ccnc2)Oc2ccc(Cl)cc2Cl)cc1 (stereo unspecified) | 2 µg/mL (≈ 5.48 µM) | 4 µg/mL (≈ 11 µM) | 33.5 µM | 4 µg/mL (≈ 11 µM) | 0.5 µg/mL (≈ 1.37 µM) | 8 µg/mL (≈ 21.9 µM) | 8 µg/mL (≈ 21.9 µM) | 43.3 µM | MIC [13]: < 4 µg/mL; MFC [22]: < 16 µg/mL
Fc1ccc(OC(CCn2ccnc2)c2ccccc2)c(F)c1 (stereo unspecified) |  | 32 µg/mL (≈ 102 µM) | 298 µM | 64 µg/mL (≈ 204 µM) | 8 µg/mL (≈ 25.5 µM) | 64 µg/mL (≈ 204 µM) | 128 µg/mL (≈ 407 µM) | 219 µM | MIC [23]: < 64 µg/mL; MIC50 [24]: 32 µg/mL (≈ 102 µM); MFC [25]: < 128 µg/mL
Cc1ccc(C(CCn2ccnc2)Oc2ccc(Cl)cc2Cl)cc1 (stereo unspecified) | 2 µg/mL (≈ 5.54 µM) | 4 µg/mL (≈ 11.1 µM) | 31.4 µM | 8 µg/mL (≈ 22.1 µM) | 1 µg/mL (≈ 2.77 µM) | 4 µg/mL (≈ 11.1 µM) | 16 µg/mL (≈ 44.3 µM) | 40 µM | MIC [26]: < 4 µg/mL; MFC [22]: < 16 µg/mL
Clc1ccc(OC(CCn2ccnc2)c2ccccc2)cc1 (stereo unspecified) | 2 µg/mL (≈ 6.39 µM) | 32 µg/mL (≈ 102 µM) | 221 µM | 4 µg/mL (≈ 12.8 µM) | 4 µg/mL (≈ 12.8 µM) | 4 µg/mL (≈ 12.8 µM) | 16 µg/mL (≈ 51.2 µM) | 84.9 µM | MFC [27]: < 32 µg/mL; MIC [6]: < 8 µg/mL
CC(=O)N1CCN(c2ccc(OC[C@H]3CO[C@](Cn4ccnc4)(c4ccc(Cl)cc4Cl)O3)cc2)CC1 [KETOCONAZOLE] | 4 µg/mL (≈ 7.53 µM) | 0.5 µg/mL (≈ 0.941 µM) | 61.7 µM | 8 µg/mL (≈ 15.1 µM) | 0.06 µg/mL (≈ 0.113 µM) | 16 µg/mL (≈ 30.1 µM) | 32 µg/mL (≈ 60.2 µM) | 70 µM | MFC [20]: < 32 µg/mL; MIC [28]: < 16 µg/mL
OC(Cn1cncn1)(Cn1cncn1)c1ccc(F)cc1F [FLUCONAZOLE] | 2 µg/mL (≈ 6.53 µM) | 8 µg/mL (≈ 26.1 µM) | 385 µM | 64 µg/mL (≈ 209 µM) | 0.5 µg/mL (≈ 1.63 µM) |  |  | 316 µM | MFC [29]: > 64 µg/mL; MIC [30]: < 64 µg/mL
FC(F)(F)c1ccc(OC(CCn2ccnc2)c2ccccc2)cc1 (stereo unspecified) | 64 µg/mL (≈ 185 µM) | 16 µg/mL (≈ 46.2 µM) | 71 µM | 128 µg/mL (≈ 370 µM) | 4 µg/mL (≈ 11.5 µM) | 64 µg/mL (≈ 185 µM) | 128 µg/mL (≈ 370 µM) | 86 µM | MIC [18]: < 128 µg/mL; MFC [25]: < 128 µg/mL
